Results collected from several papers.
Protocols differ between the studies behind these lines.
Target: Activated CDC42 kinase 1 (TNK2, Homo sapiens, UniProt Q07912)

CC/C(=N\NC(=O)NCc1cccc(O)c1)c1ccc(O)c(C)c1O — inhibition (enzyme activity; inhibitor; 0.1 µM): -0.3%
Cc1ccc(C(=O)NCc2ccsc2)cc1C#Cc1cn(C(C)C)c2ncnc(N)c12 — activity vs control (enzyme activity; inhibitor; 1 µM): 19%
CNC(=O)c1ccccc1Nc1cc(Nc2ccc(N3CCOCC3)cc2OC)ncc1C(F)(F)F — inhibition (enzyme activity; inhibitor; 1 µM): > 50%
CC(=O)N1CCC(c2ccc(C(=O)NC(=N)N)cc2C(F)(F)F)CC1 — remaining binding (cell-free assay; competition with immobilised ligand; 1 µM): 100%
O=C(Nc1cnn(-c2csc(C(=O)NC3COC3)c2)c1)Nc1ccccc1Cl — remaining activity (enzyme activity; inhibitor; 5 µM): 85.6%
Cc1cc(NC(=O)c2cccc3cc(-c4cccc5[nH]nc(N)c45)ccc23)ccc1F — activity vs control (enzyme activity; inhibitor; 0.1 µM): 107%
CO[C@@H](C)c1c(Nc2ccc([C@H](N(C)C(=O)C3CCS(=O)(=O)CC3)C(F)(F)F)cc2)cnc2cc(Cl)nn12 — remaining binding (cell-free assay; competition with immobilised ligand; 1 µM): 100%
COc1cccc2c(NCc3ccccc3)nc(-n3c(N)nc4ccccc43)nc12 — inhibition (target engagement in cells; inhibitor; chemoproteomics; 20 mM): 18.9%
CS(=O)(=O)CCNCc1ccc(-c2ccc3ncnc(Nc4ccc(OCc5cccc(F)c5)c(Cl)c4)c3c2)o1 — remaining signal (cell-free assay; 0.5 µM): 97.5%
CCCOc1ccc([C@H]2[C@H](C(=O)O)[C@@H](c3ccc4c(c3)OCO4)CN2CC(=O)Nc2c(CC)cccc2CC)cc1 — remaining binding (cell-free assay; competition with immobilised ligand; 1 µM): 100%
CC(C)(C)c1nc(-c2cccc(NS(=O)(=O)c3c(F)cccc3F)c2F)c(-c2ccnc(N)n2)s1 — remaining activity (enzyme activity; inhibitor; radiometric; 1 µM): 29%
Cc1ccc(NC(=O)c2ccc(C)c(C(F)(F)F)c2)cc1C#Cc1nn(C2CCC(O)CC2)c2ncnc(N)c12 (centres unmarked) — remaining signal (cell-free assay; 10 µM): 4%
Cc1sc(C(=O)NC2COC2)cc1-n1cc(NC(=O)Nc2c(F)cccc2Cl)cn1 — remaining activity (enzyme activity; inhibitor; 10 µM): 106%
O=C(N1CCS(=O)(=O)CC1)N1C[C@H](c2ccc(OC(F)(F)F)cc2)C[C@H](c2nc(C3CC3)no2)C1 — remaining binding (cell-free assay; competition with immobilised ligand; 1 µM): 97%
Cc1cnc(NC2CCOCC2)nc1-n1cnc(C(=O)NC(CN)c2cc(F)cc(Cl)c2)c1 (centres unmarked) — remaining activity (enzyme activity; inhibitor; radiometric; 1 µM): 110%
O=C1NC(=O)c2cc(Nc3ccc(F)cc3)c(Nc3ccc(F)cc3)cc21 — remaining signal (cell-free assay; 0.5 µM): 93.2%
CNC(=O)c1ccc(Nc2ncc(C(F)(F)F)c(NCc3nccnc3N(C)S(C)(=O)=O)n2)cc1 — remaining binding (cell-free assay; competition with immobilised ligand; 0.1 µM): 100%
